Assay results: article PMC4894846 (Nature cell biology, 2014)
“And” between values parts separate entries of the source, which are not always exact repeats. Equal values may be shown once.

Legend:
[1] = system: Pfa1 cells; assay: Cell death elicited by ferroptosis-inducing agents; assay type: cell-based, mouse; conditions: for Induction of cell death through GSH depletion: Pfa1 cells; for Prevention of cell death elicited by FINs: erastin 2.5 μM, BSO 20 μM, RSL3 20 nM, DFO 10 μM, Fer1 0.1 μM, αToc 1 μM, Nec1 20 μM, Z-VAD-FMK 50 μM
[2] = system: TAM-inducible Gpx4−/− cells (Pfa1); assay: Rescue of cell death induced by TAM-inducible Gpx4 deletion in Pfa1 cells; assay type: cell-based, mouse; conditions: 1 μM TAM, viability 72 h after knockout induction
[3] = system: Gpx4−/− cells; assay: Lipid peroxidation in Gpx4−/− cells; assay type: cell-based, mouse; conditions: 48 h after knockout induction; Liproxstatin-1 50 nM
In short: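 Gpx4 loss is induced in TAM-inducible Pfa1 cells grown in dishes in DMEM with 10% FBS. Test compound is present during induction. At 48 h after knockout induction, cells are washed, stained with BODIPY 581/591 C11 for 1 h, and probe oxidation is measured by flow cytometry.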

[4] = system: CYP450 1A; assay: CYP450 inhibition 1A; assay type: in vitro ADME; conditions: read-out: CYP450 inhibition 1A IC50
[5] = target: CYP450 2D6 (Homo sapiens, UniProt P10635); assay: CYP450 inhibition 2D6; assay type: in vitro ADME; conditions: read-out: CYP450 inhibition 2D6 IC50
[6] = system: HepG2 cells; assay: Cytotoxicity in HepG2 cells; assay type: cell-based; conditions: 72 h incubation
In short: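 Cells are incubated with increasing concentrations of the test compound for 72 h. Viability is then read with the AquaBluer live-cell indicator. TC50 is derived by curve fitting.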

[7] = system: Pfa1 cells; assay: Cell death induced by staurosporine and H2O2; assay type: cell-based, mouse; conditions: Liproxstatin-1 200 nM; staurosporine 0.2 μM, H2O2 200 μM; 24 h
In short: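 Gpx4-proficient (non-induced) Pfa1 mouse cells, kept in DMEM with 10% FBS. The test compound is given together with the death trigger: BSO 10 μM, erastin 1 μM or RSL3 0.5 μM, or staurosporine 0.2 μM or H2O2 200 μM. Viability is read 24 h after treatment. Mean ± s.d. of n = 3 wells; representative of at least four independent experiments.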

[8] = system: HRPTEpiCs; assay: RSL3-induced lipid oxidation in HRPTEpiCs; assay type: cell-based, human; conditions: RSL3 0.2 μM; 24 h
In short: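 Primary human renal proximal tubule epithelial cells, cultured per supplier recommendations. Cells are treated with RSL3 (0.2 μM) with or without test compound. After 24 h, cells are stained with BODIPY 581/591 C11 for 1 h and lipid oxidation is measured by flow cytometry. Representative of four independent experiments.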

[9] = Mouse pharmacokinetics; assay type: in vivo
[10] = system: L929 cells; assay: TNFα/Z-VAD-FMK-induced necroptosis in L929 cells; assay type: cell-based; conditions: Liproxstatin-1 1 μM; TNFα 5 ng ml^−1 + Z-VAD-FMK 50 μM; 8 h
[11] = target: CYP450 2C9 (Homo sapiens, UniProt P11712); assay: CYP450 inhibition 2C9; assay type: in vitro ADME; conditions: read-out: CYP450 inhibition 2C9 IC50
[12] = system: primary human renal proximal tubule epithelial cells (HRPTEpiCs); assay: Viability of HRPTEpiCs treated with RSL3; assay type: cell-based; conditions: 24 h
In short: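 Primary human renal proximal tubule epithelial cells, cultured per supplier recommendations. Cells are exposed to RSL3 with or without test compound, and viability is read by AquaBluer 24 h after treatment. Mean ± s.d. of n = 3 wells; representative of three independent experiments.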

[13] = target: CYP450 2C19 (Homo sapiens, UniProt P33261); assay: CYP450 inhibition 2C19; assay type: in vitro ADME; conditions: read-out: CYP450 inhibition 2C19 IC50
[14] = target: CYP450 3A4 (Homo sapiens, UniProt P08684); assay: CYP450 inhibition 3A4; assay type: in vitro ADME; conditions: read-out: CYP450 inhibition 3A4 IC50
[15] = target: hERG channel (Homo sapiens, UniProt Q12809); assay: hERG patch clamp assay; assay type: cell-based; conditions: read-out: hERG patch clamp assay IC50
[16] = system: CreERT2;Gpx4fl/fl mice; assay: In vivo rescue of TAM-induced CreERT2; set-up: species or system mouse; conditions: 10 mg kg^−1 i.p. daily
In short: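 CreERT2;Gpx4fl/fl mice receive 0.5 mg TAM in Miglyol on days 1 and 3. From day 4, the test compound (10 mg kg−1) or vehicle (1% DMSO in PBS) is given i.p. once daily, with injections and scoring blinded. Survival is compared by log-rank/Gehan–Breslow–Wilcoxon tests (n = 12 vehicle, n = 13 treated; run twice). Kidney TUNEL+ cells are counted 9 days after TAM.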

[17] = system: C57BL/6J mice; assay: Hepatic ischaemia/reperfusion injury model; assay type: in vivo, mouse; conditions: 90 min ischaemia, 24 h reperfusion
In short: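 Male C57BL/6J mice, 8–10 weeks old, 22–24 g, randomised; operators blinded. Under xylazine/ketamine, an atraumatic clip is placed across the portal vein, hepatic artery and bile duct above the right lateral lobe branch. Reperfusion follows 90 min of ischaemia. At 24 h, serum ALT/AST is measured and necrotic area is scored (n = 17 and n = 5). Mean ± s.e.m.; one-way ANOVA with Dunnett's post-test.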

[18] = system: PZL cells (CreERT2;Gpx4fl/fl/Alox15−/−); assay: Cell death on TAM-induced Gpx4 deficiency in PZL cells; assay type: cell-based, mouse
[19] = system: Rip1−/− cells; assay: FIN/RSL3-induced ferroptosis in Rip1−/− cells; assay type: cell-based; conditions: RSL3 1 μM; 6 h pre-treatment; viability at 24 h

Chain of CYP450 2D6 (P10635 whole entry): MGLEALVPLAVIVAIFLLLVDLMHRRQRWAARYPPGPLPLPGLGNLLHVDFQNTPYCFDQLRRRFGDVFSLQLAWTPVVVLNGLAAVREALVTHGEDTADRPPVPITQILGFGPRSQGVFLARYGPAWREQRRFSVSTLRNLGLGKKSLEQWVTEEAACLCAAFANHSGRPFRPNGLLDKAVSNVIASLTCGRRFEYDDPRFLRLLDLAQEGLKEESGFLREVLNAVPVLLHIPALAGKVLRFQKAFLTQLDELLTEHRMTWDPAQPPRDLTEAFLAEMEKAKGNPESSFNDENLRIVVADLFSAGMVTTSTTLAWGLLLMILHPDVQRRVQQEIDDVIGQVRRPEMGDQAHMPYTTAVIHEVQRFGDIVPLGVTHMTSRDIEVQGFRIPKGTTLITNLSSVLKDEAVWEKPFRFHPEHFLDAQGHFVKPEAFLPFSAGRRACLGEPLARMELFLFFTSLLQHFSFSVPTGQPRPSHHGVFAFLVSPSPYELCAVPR
Chain of CYP450 2C19 (P33261 whole entry): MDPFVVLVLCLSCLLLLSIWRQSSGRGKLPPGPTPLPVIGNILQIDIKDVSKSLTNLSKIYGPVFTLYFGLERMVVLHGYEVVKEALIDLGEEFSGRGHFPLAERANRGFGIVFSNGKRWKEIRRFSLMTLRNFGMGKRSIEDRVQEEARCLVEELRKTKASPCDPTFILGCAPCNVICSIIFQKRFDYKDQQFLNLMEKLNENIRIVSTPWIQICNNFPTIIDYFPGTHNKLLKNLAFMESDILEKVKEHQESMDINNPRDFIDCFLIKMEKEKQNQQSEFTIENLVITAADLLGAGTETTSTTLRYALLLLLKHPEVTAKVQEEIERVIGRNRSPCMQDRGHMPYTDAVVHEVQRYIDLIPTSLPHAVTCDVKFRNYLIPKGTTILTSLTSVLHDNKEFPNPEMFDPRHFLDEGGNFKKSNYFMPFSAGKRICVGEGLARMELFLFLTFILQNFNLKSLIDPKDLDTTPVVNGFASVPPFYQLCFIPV
Chain of CYP450 3A4 (P08684 whole entry): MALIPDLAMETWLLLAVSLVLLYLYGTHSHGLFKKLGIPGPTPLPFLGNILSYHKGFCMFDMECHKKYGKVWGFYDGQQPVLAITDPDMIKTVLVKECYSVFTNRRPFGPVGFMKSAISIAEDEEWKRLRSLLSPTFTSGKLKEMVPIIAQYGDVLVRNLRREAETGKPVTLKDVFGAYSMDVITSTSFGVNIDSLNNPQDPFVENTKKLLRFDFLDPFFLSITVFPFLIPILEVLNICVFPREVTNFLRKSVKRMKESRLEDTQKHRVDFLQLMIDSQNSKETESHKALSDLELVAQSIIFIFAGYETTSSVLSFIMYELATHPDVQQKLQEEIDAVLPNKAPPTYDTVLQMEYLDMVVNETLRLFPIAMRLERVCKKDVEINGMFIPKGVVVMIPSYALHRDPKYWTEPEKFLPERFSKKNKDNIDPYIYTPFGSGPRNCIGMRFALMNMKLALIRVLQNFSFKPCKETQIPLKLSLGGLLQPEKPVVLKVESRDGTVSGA
Chain of CYP450 2C9 (P11712 whole entry): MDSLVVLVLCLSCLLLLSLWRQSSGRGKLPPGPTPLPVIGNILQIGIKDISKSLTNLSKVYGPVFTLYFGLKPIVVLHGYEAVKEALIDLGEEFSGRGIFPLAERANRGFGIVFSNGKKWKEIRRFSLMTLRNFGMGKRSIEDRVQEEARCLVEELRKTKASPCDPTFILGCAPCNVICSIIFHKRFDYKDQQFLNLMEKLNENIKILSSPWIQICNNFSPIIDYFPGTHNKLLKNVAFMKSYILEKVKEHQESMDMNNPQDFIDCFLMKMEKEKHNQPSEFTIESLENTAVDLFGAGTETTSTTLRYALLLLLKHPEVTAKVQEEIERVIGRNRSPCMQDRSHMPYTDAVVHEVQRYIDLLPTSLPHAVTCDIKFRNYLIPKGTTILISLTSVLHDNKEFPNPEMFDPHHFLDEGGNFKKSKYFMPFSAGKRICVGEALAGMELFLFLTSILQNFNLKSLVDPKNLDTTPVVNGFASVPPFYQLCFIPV
Chain of hERG channel (Q12809 whole entry): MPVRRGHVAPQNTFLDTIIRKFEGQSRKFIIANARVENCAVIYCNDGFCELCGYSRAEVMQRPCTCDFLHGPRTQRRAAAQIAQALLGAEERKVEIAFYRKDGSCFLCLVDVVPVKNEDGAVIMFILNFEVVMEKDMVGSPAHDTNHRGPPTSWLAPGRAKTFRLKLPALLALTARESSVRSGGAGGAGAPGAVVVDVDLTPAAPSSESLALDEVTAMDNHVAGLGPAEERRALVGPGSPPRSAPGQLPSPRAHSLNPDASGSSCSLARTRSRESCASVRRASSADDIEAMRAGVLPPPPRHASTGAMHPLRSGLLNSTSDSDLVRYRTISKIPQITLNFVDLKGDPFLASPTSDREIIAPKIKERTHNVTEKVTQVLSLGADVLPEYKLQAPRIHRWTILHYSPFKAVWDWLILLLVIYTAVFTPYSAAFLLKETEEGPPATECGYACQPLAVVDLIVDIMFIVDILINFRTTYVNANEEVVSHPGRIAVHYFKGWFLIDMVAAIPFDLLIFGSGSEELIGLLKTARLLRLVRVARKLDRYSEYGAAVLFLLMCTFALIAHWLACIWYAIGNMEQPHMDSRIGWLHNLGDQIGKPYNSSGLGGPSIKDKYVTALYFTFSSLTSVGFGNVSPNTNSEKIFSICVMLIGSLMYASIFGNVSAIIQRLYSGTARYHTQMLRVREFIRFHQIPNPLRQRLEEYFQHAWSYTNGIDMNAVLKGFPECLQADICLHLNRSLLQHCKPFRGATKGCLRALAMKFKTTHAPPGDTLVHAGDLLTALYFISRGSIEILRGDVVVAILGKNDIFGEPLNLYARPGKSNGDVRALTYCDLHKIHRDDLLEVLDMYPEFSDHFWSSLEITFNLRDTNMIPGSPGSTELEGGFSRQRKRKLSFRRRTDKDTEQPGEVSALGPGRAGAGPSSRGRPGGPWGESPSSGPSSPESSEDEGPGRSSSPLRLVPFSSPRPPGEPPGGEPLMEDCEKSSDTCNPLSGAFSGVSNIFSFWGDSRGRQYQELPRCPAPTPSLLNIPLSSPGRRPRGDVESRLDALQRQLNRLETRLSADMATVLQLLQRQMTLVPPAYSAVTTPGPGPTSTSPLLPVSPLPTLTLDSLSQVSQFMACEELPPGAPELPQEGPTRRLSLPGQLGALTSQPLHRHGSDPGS

Structure (SMILES): CCCCS(=N)(=O)CCC(N)C(=O)O [BSO, L-buthionine sulphoximine]
- Induction of cell death through GSH depletion [1]: efficiently triggered rapid cell death

Structure (SMILES): CC(=O)N(O)C/C=C/c1cccc(Oc2ccccc2)c1 [BWA4C]
- Rescue of cell death in response to Gpx4 deletion [2]: prevented cell death

Structure (SMILES): CC(=O)N(O)CCCCCNC(=O)CCC(=O)N(O)CCCCCNC(=O)CCC(=O)N(O)CCCCCN [DFO, deferoxamine]
- Effect on lipid peroxidation (BODIPY 581/591 C11 oxidation) [3]: could be ameliorated
- Rescue of cell death in response to Gpx4 deletion [2]: cell death could also be inhibited
- Prevention of cell death elicited by FINs ([1]; 24 h): can be prevented

Structure (SMILES): CCOC(=O)c1ccc(NC2CCCCC2)c(N)c1 [Fer1, ferrostatin-1]
- Effect on lipid peroxidation (BODIPY 581/591 C11 oxidation) [3]: could be ameliorated
- Rescue of cell death in response to Gpx4 deletion [2]: rescued Gpx4^−/− cells from cell death
- Prevention of cell death elicited by FINs ([1]; 24 h): can be prevented

Structure (SMILES): Clc1cccc(CN=C2Nc3ccccc3NC23CCNCC3)c1 [Liproxstatin-1]
- IC50 [4]: > 25 µM
- IC50 [5]: 4.1 µM
- Cytotoxicity in HepG2 cells TC50 [6]: 6 µM
- Rescue of cell death induced by staurosporine and H2O2 [7]: fails to rescue cell death
- Effect on RSL3-induced BODIPY 581/591 C11 oxidation [8]: could be blocked
- Bioavailability [9]: 52%
- C ([9]; i.v. 1 mg kg^−1): 0.4 µg/mL
- MRTINF (mean residence time extrapolated to infinity) ([9]; i.v. 1 mg kg^−1): 4.9 h
- Total Cl ([9]; i.v. 1 mg kg^−1): 128 ml h^−1 and 66 ml min^−1 kg^−1
- V ([9]; i.v. 1 mg kg^−1): 849 mL
- Vss ([9]; i.v. 1 mg kg^−1): 629 mL
- t1/2 ([9]; i.v. 1 mg kg^−1): 4.6 h
- Cmax ([9]; p.o. 5 mg kg^−1): 80 ng/mL
- Tmax ([9]; p.o. 5 mg kg^−1): 2 h
- Effect on necroptosis [10]: does not prevent necroptosis
- IC50 [11]: > 25 µM
- Protection from RSL3-induced cell death ([12]; Liproxstatin-1 100 nM): able to protect
- Effect on lipid peroxidation (BODIPY 581/591 C11 oxidation) [3]: completely prevents lipid peroxidation
- IC50 [13]: > 25 µM
- IC50 [14]: > 25 µM
- IC50 [15]: > 25 µM
- Rescue of cell death in response to Gpx4 deletion [2]: inhibit ferroptosis in the low nanomolar range
- Protection against FINs ([1]; Liproxstatin-1 200 nM, BSO 10 μM, erastin 1 μM, RSL3 0.5 μM, 24 h): protects against FINs
- Median survival ([16]; vehicle-treated 11 days, P <0.0001): 14 days
- TUNEL+ cells in kidney compared with vehicle ([16]; day 9 after TAM treatment): strongly reduced number of TUNEL+ cells
- Tissue injury (AST/ALT, necrotic area) [17]: mitigated tissue injury

Structure (SMILES): CCCCCCCCCCCCCCCCOCC(COCC(F)(F)F)OP(=O)(O)OC (stereo not drawn) [MJ33]
- Rescue of cell death in response to Gpx4 deletion [2]: prevented cell death

Structure (SMILES): CC(C)c1ccc2c(c1)c(SC(C)(C)C)c(CC(C)(C)C(=O)O)n2Cc1ccc(Cl)cc1 [MK886]
- Rescue of cell death in response to Gpx4 deletion [2]: prevented cell death

Structure (SMILES): CC(=O)N[C@@H](CS)C(=O)O [NAC, N-acetylcysteine]
- Rescue of cell death of PZL cells on Gpx4 deficiency [18]: could not be rescued

Structure (SMILES): CN1C(=O)C(Cc2c[nH]c3ccccc23)NC1=S (stereo not drawn) [Nec1, necrostatin-1]
- Prevention of ferroptosis in Rip1−/− cells [19]: ferroptosis could be prevented
- Rescue of cell death in response to Gpx4 deletion [2]: rescued Gpx4^−/− cells from cell death
- Prevention of cell death elicited by FINs ([1]; 24 h): can be prevented

Structure (SMILES): CN1C(=O)NC(Cc2c[nH]c3c(Cl)cccc23)C1=O (stereo not drawn) [Nec1s]
- Rescue of cell death in response to Gpx4 deletion [2]: did not protect

Structure (SMILES): c1ccc2c(c1)SCc1c-2[nH]c2ccccc12 [PD146176]
- Rescue of cell death in response to Gpx4 deletion [2]: prevented cell death

Structure (SMILES): COC(=O)c1ccc([C@@H]2c3[nH]c4ccccc4c3C[C@@H](C(=O)OC)N2C(=O)CCl)cc1 [RSL3, (1S, 3R)-RSL3, reference compound]
- Induction of cell death in HRPTEpiCs [12]: efficiently triggered cell death

Structure (SMILES): CCOc1ccccc1-n1c(C(C)N2CCN(C(=O)COc3ccc(Cl)cc3)CC2)nc2ccccc2c1=O (stereo not drawn) [erastin]
- Induction of cell death through GSH depletion [1]: efficiently triggered rapid cell death

Structure (SMILES): CC(c1cc2ccccc2s1)N(O)C(N)=O (stereo not drawn) [zileuton]
- Rescue of cell death in response to Gpx4 deletion [2]: prevented cell death

Structure (SMILES): Cc1c(C)c2c(c(C)c1O)CC[C@@](C)(CCC[C@H](C)CCC[C@H](C)CCCC(C)C)O2 [αToc, α-tocopherol]
- Rescue of cell death of PZL cells on Gpx4 deficiency [18]: rescued
- Rescue of cell death in response to Gpx4 deletion [2]: cell death could also be inhibited
- Prevention of cell death elicited by FINs ([1]; 24 h): can be prevented
